Source: PubChem (several laboratories)
Sampled rows, rich in hits. Any-hit rate of the full collection: about 4.3%.
FLuc inhib CS – inhibits firefly luciferase, flagging false hits in luciferase inhibition screens | ATPLite firefly luciferase biochemical luminescence, 10 min | inhibition, % at 10 µM | actives 1.5% (n = 200,000) | AID 1006;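 active = inhibition above about 50% when tested at 10 µM, limit read from the data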
Target sequence (P08659 whole entry, looked up): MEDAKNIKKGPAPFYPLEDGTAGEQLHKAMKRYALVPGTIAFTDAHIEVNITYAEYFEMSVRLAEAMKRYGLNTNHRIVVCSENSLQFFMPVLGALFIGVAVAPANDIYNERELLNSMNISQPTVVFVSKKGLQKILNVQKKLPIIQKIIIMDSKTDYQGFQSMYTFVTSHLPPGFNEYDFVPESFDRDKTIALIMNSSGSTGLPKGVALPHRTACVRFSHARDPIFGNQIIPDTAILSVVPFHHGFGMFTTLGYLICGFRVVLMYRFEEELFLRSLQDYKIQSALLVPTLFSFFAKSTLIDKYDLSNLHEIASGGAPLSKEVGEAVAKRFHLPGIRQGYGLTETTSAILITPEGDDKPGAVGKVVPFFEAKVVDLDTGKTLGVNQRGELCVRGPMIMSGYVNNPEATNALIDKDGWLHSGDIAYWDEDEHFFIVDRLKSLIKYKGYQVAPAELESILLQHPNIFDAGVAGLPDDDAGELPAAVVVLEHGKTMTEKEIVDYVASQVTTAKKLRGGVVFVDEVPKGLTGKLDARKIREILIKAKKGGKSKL
STAT1 activator – increases IFN-gamma driven STAT1 reporter signal. NIH 3T3 STAT1-luciferase reporter, luminescence; 100% = IFN-gamma alone, no compound. activation (% of control), % at 5.5 µM. actives 2.6% (n = 200,000);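 active = activation above the screen-wide mean activation plus 3 SD, cut at about 130% in these data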;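 note: raw ratio to IFN-gamma control signal so 100% means no change and 0% no light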
FLuc act counter – affects firefly luciferase, flagging false hits in luciferase stimulation screens; ATPlite luciferase biochemical, luminescence, 10 min; 0 = ATP-free wells, 1 = DMSO control; activation factor at 10 µM; 200,000 tested, under 10 active;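 active = luciferase activation factor, scaled between plate controls, of at least 2 with compound at 10 µM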
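Material: Luciferase/luciferin reagent mix | Doses: Test compounds dosed from 2 mM stocks in 100% DMSO | Timing: 10 min incubation after luciferase reagent addition, room temperature | Measured by: Luminescence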
NF-kB expr up – NF-kB expression increase, human neuronal cells. fold change at 12.5 µM. NF-kB reporter expression; hits give high values. actives 1.6% (n = 190,000); in the data active = fold change above about 3.3
APP 5'UTR act – activates APP 5'UTR luciferase reporter; AID 1276; actives 1% (n = 190,000); activation, % at 2 µM; SH-SY5Y APP 5'UTR luciferase reporter, luminescence; zero percent = DMSO vehicle wells;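 active = activation above a set limit, based on mean plus 3 SD of controls, cut at about 140% in these data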
STAT1 act conf – STAT1 activation, confirmation assay; actives 97% (n = 1,200); AID 1262; activation (% of control), % at 5.7 µM; shares compounds with STAT1 activator; NIH 3T3 STAT1-luciferase reporter, IFN-gamma potentiation, luminescence; 100% = IFN-gamma EC80 alone, no compound;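 active = activation above a set limit carried over from the earlier primary STAT1 screen, cut at about 140% in these data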;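 note: simple ratio to median IFN-gamma plus DMSO wells so 0% means no light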
NFkB act – counter-screen for STAT1 activators: NF-kappaB activation | shares compounds with STAT1 activator | HEK293T NF-kB luciferase reporter, TNF-alpha stimulated, luminescence; 100% = TNF-alpha with vehicle only | activation (% of control), % at 5.7 µM | actives 43% (n = 1,200) | AID 1306;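 active = activation above the mean of solvent-only control wells plus 3 SD, set per campaign, cut at about 130% in these data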;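 note: TNF-alpha given at a submaximal dose yielding about 80% of full reporter signal; values are well signal over median control so 100% means no change and 0% no light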
STAT3 act STAT1c – counter-screen for STAT1 activators: human STAT3 activation. actives 46% (n = 1,200). shares compounds with STAT1 activator. U3A cells STAT3-luciferase reporter, IL-6, luminescence; cells lack STAT1; 100 = IL-6 alone, no compound effect. AID 1316. activation (% of control), % at 5.7 µM;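 active = activation above the solvent-only control well mean plus 3 SD, set per plate batch, cut at about 110% in these data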;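 note: 0% = no luminescence and 100% = median IL-6 plus DMSO wells; higher means more STAT3 reporter activation so hits are non-selective activators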
An asterisk follows results filed as active; / = no result given.

SMILES	FLuc inhib CS	STAT1 activator	FLuc act counter	NF-kB expr up	APP 5'UTR act	STAT1 act conf	NFkB act	STAT3 act STAT1c
CCCOc1ccc(OCCSc2nnc(N)s2)cc1	14	115	0.9	1.9	-5	/	/	/
NC(N)=Nc1nc(-c2ccccc2)c2cc(F)ccc2n1	-3	89	1	2.6	-25	/	/	/
COc1cc(/C=N/O)ccc1OCc1ccc(Cl)cc1	43	155*	0.6	8.4*	191*	283*	148*	141*
Cc1ccc2nc(-c3ccc(NC(=O)CN4C(=O)NC(C)(c5ccc(OC(F)F)cc5)C4=O)cc3)sc2c1 (stereo unspecified)	24	155*	0.8	1.5	150*	186*	129	113*
CCCn1c(=O)n(C)c(=O)c2c(SCC(=O)NC34CC5CC(CC(C5)C3)C4)nc(CC(C)C)nc21	-2	100	1	0.87	1	/	/	/
O=C(Nc1ccc2nc3ccccc3nc2c1)c1ccccc1	66*	190*	0.3	3.8*	198*	230*	136*	100
COc1ccc(-c2nc(-c3ccc(Br)cc3)no2)c(OC)c1	26	155*	0.7	6*	94	233*	132	112*
O=C(N=Nc1c(O)[nH]c2ccccc12)c1ccco1	75*	155*	0.2	2.9	142*	179*	127	126*
CCOCC(=O)Nc1c(C(=O)Nc2ccc3c(c2)OCCO3)oc2ccccc12	1	155*	1	1.4	129	160*	142*	103
CC(NS(=O)(=O)/C=C/c1ccccc1)c1ccccc1 (stereo unspecified)	-4	101	1	1.2	-8	/	/	/
CCOc1ccc(NCc2ccccc2OCc2cccc(F)c2)cc1	-3	101	1	0.95	22	/	/	/
Cc1nc(N)sc1C(=O)N/N=C/c1ccccc1[N+](=O)[O-]	11	156*	0.9	1.5	76	155*	123	118*
Cc1cccc(NCc2ccc(O)c3ncccc23)c1C	-5	96	1.1	1.1	7	/	/	/
COc1ccc(-c2cc(C(=O)Nc3ccccc3)on2)cc1	11	179*	0.9	1.8	-6	156*	128	110
CCCC1=NN(c2ccc([N+](=O)[O-])cc2)C(=O)/C1=C/N(C)C	-3	119	1	1.8	20	/	/	/
O=C(Nc1ccccc1)c1ccc(-c2ccccc2Cl)o1	18	107	0.8	1.8	85	/	/	/
Cn1ccs/c1=N\C(=O)Nc1cccc(Cl)c1	27	156*	0.7	3.7*	115	184*	134*	105
CC(=O)c1c(C)nc(-c2ccc(Cl)cc2)nc1N	17	152*	0.8	1.1	116	175*	140*	146*
Cc1ccc(-n2c(SCn3nnc4ccccc4c3=O)nnc2-c2cccnc2)c(C)c1	-7	97	1.1	0.52	-2	/	/	/
Cn1cnc2cc(NC(=O)c3ccco3)ccc21	46	124	0.5	1.8	/	/	/	/
Oc1csc(Cc2nc(-c3ccc(-c4ccccc4)cc3)cs2)n1	9	107	0.9	1.1	50	/	/	/
Nc1nc(N2CCN(C(=O)c3ccco3)CC2)nc2ccc(Br)cc12	3	180*	1	1.4	219*	195*	141*	118*
CC(=O)c1c(N2CCN(C)CC2)[nH]c(-c2ccccc2)nc1=S	-10	106	1.1	0.95	-4	/	/	/
CCN(CC)C(=O)Cn1cc(C(=O)C(=O)NCc2ccco2)c2ccccc21	-4	98	1	1.1	-10	/	/	/
COC(=O)c1ccc(OC(=O)c2ccccn2)cc1	45	104	0.5	1.1	-8	/	/	/
SMILES	FLuc inhib CS	STAT1 activator	FLuc act counter	NF-kB expr up	APP 5'UTR act	STAT1 act conf	NFkB act	STAT3 act STAT1c
N#C/C(=C\c1ccco1)c1nc2ccccc2s1	68*	173*	0.3	1.1	138*	218*	131	142*
O=C(Nc1ccc(/C=C/c2nc3ccccc3o2)cc1)c1c(F)cccc1F	18	175*	0.8	2.1	208*	205*	131	105
Fc1cccc2sc(Nc3nc4cc5c(cc4s3)OCO5)nc12	32	175*	0.7	3.5*	139*	213*	141*	125*
Clc1cccc(OCc2nc(-c3ccncc3)no2)c1	0	114	1	0.77	-4	/	/	/
CN(C)/C=N/NC(=O)c1ccccc1	-1	103	1	1.1	0	/	/	/
CCOC(=O)NC(=O)CSc1nnc(C2CC2)n1Cc1ccco1	-6	100	1.1	1	1	/	/	/
O=C(/C=C/c1cn(-c2ccccc2)nc1-c1ccccc1)Nc1ccc(C(=O)O)cc1	20	152*	0.8	2.6	12	148*	113	114*
Cc1ccc(C)c(C(=O)CSc2nnnn2C(C)C)c1	-3	109	1	1.7	-14	/	/	/
Nc1nc(CSc2ncccn2)nc(Nc2ccccc2)n1	2	134*	1	2.9	46	/	/	/
NNC(=O)C12CC3CC(C1)CC(n1ncnn1)(C3)C2	-6	103	1.1	1.1	6	/	/	/
N#CC1=C2SC=C(c3ccc(Br)cc3)N2CCCC1=O	16	157*	0.8	6.8*	176*	194*	147*	102
CC(Sc1ncnc2sccc12)C(=O)Nc1ccc(C(N)=O)cc1 (stereo unspecified)	-3	93	1	2.7	19	/	/	/
COc1ccc(/C=N/Nc2ncc(Br)cn2)c(OC)c1	12	165*	0.9	3.7*	42	204*	134*	114*
CC(=O)c1cccc(NS(=O)(=O)c2ccc(N/C=C/C(=O)c3ccc(F)cc3)cc2)c1	-3	103	1	0.55	3	/	/	/
COc1cc(NC(=O)c2ccccc2Cl)ccc1NC(=O)c1cccs1	6	153*	0.9	1.3	85	181*	134*	98
O=C(NCc1cccnc1)C(=O)N/N=C/c1ccc([N+](=O)[O-])cc1	-4	101	1	1.2	5	/	/	/
COCC(C)NC(=O)c1cc(-c2ccc(O)cc2)on1 (stereo unspecified)	6	110	0.9	1.7	23	/	/	/
Cc1cc(C)n(-c2ccc(C)c(Cl)c2)n1	-5	104	1	1.5	-2	/	/	/
Cc1ccccc1NC(=O)c1cc(C(=O)c2cc(Cl)ccc2O)cn(-c2ccccc2C)c1=O	-4	121	1	0.6	13	/	/	/
